# Data: ChEMBL document CHEMBL1126625, “7-Azetidinylquinolones as antibacterial agents. Synthesis and structure-activity relationships” (J Med Chem, 1993)
# Columns and labels:
# Enterobacter cloacae = assay: Minimum inhibitory concentration (MIC)preventing growth of Enterobacter cloacae; format: functional
# Staphylococcus aureus [1] = assay: Minimum inhibitory concentration (MIC) preventing growth of […]; format: functional
# Enterococcus faecalis = assay: Minimum inhibitory concentration (MIC) preventing growth of Streptococcus faecalis ATCC 10541; format: functional
# Bacillus subtilis = assay: Minimum inhibitory concentration (MIC) preventing growth of Bacillus subtilis; format: functional
# Escherichia coli [2] = assay: Efficacy on systemic infections after oral administration in mice was determined against Escherichia coli HM-42; format: functional
# Outline: (§1)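 Mouse protection test using 4 groups of 10 mice. Mice were infected intraperitoneally with a bacterial suspension slightly above LD100. A single oral dose was given immediately after infection, with four doses, one per group, chosen from in vitro activity. Survival was scored after one week, and ED50 (total mg/kg protecting 50% of mice) was interpolated from group survival rates.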
# Escherichia coli [3] = assay: Minimum inhibitory concentration (MIC)preventing growth of Escherichia coli; format: functional
# Pseudomonas aeruginosa [4] = assay: Minimum inhibitory concentration (MIC)preventing growth of Pseudomonas aeruginosa; format: functional
# [5] = tested on: Staphylococcus epidermidis; assay: Minimum inhibitory concentration (MIC) preventing growth of Staphylococcus epidermidis; format: functional
# Klebsiella pneumoniae = assay: Minimum inhibitory concentration (MIC)preventing growth of Klebsiella pneumoniae; format: functional
# Staphylococcus aureus [6] = assay: Efficacy on systemic infections after oral administration in mice was determined against […] HS-93; format: functional; outline: as §1
# Proteus vulgaris = assay: Minimum inhibitory concentration (MIC) preventing growth of Proteus vulgaris; format: functional
# Pseudomonas aeruginosa [7] = assay: Efficacy on systemic infections after oral administration in mice was determined against Pseudomonas aeruginosa HS-116; format: functional; outline: as §1
# Mus musculus = assay: Blood level after oral administration in mice (50 mg/kg) was determined (area under the concentration-time curve recorded at 0.5, 1, 2, and 4 hour after dosing); format: ADME, organism-based; design: dose 50 mg/kg, time < 4 hr, route oral; details: in vivo
# Outline: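 Single oral dose of 50 mg/kg to mice. Blood taken from groups of six mice at 0.5, 1, 2 and 4 h after dosing. Serum levels measured by disk agar diffusion bioassay with Bacillus subtilis ATCC 6633 on Seed Agar, plates incubated 18 h at 37 °C, giving total activity in serum. AUC 0-4 h expressed as μg/mL […].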
# Bacillus cereus = assay: Minimum inhibitory concentration (MIC) preventing growth of Bacillus cereus; format: functional
# Morganella morganii = assay: Minimum inhibitory concentration (MIC) preventing growth of Morganella morganii; format: functional
SMILES,MIC (Enterobacter cloacae),MIC (Staphylococcus aureus [1]),MIC (Enterococcus faecalis),MIC (Bacillus subtilis),MIC (Escherichia coli [3]),MIC (Pseudomonas aeruginosa [4]),MIC [5],MIC (Klebsiella pneumoniae),MIC (Proteus vulgaris),AUC (Mus musculus),MIC (Bacillus cereus),MIC (Morganella morganii),ED50 (Escherichia coli [2]),ED50 (Staphylococcus aureus [6]),ED50 (Pseudomonas aeruginosa [7])
CNC1(C)CN(c2cc3c(cc2F)c(=O)c(C(=O)O)cn3C2CC2)C1,0.12 µg/mL,0.25 µg/mL,1 µg/mL,0.06 µg/mL,0.06 µg/mL,2 µg/mL,0.25 µg/mL,0.06 µg/mL,0.25 µg/mL,8400 ng·h/mL,0.25 µg/mL,0.06 µg/mL,1.9 mg/kg,16.5 mg/kg,69.8 mg/kg
CC1(O)CN(c2c(F)cc3c(=O)c(C(=O)O)cn(C4CC4)c3c2F)C1,0.5 µg/mL,0.25 µg/mL,1 µg/mL,0.015 µg/mL,0.5 µg/mL,4 µg/mL,0.25 µg/mL,0.5 µg/mL,0.5 µg/mL,–,0.25 µg/mL,0.5 µg/mL,–,–,–
CCNC1CN(c2cc3c(cc2F)c(=O)c(C(=O)O)cn3C2CC2)C1,0.06 µg/mL,0.25 µg/mL,2 µg/mL,0.06 µg/mL,0.06 µg/mL,2 µg/mL,0.25 µg/mL,0.06 µg/mL,0.25 µg/mL,18100 ng·h/mL,0.25 µg/mL,0.5 µg/mL,–,–,–
CN(C)C1(C)CN(c2c(F)cc3c(=O)c(C(=O)O)cn(C4CC4)c3c2F)C1,0.12 µg/mL,0.25 µg/mL,1 µg/mL,0.06 µg/mL,0.12 µg/mL,2 µg/mL,0.25 µg/mL,0.25 µg/mL,0.5 µg/mL,–,0.25 µg/mL,0.25 µg/mL,1.4 mg/kg,7.4 mg/kg,70.2 mg/kg
NC1CN(c2nc3c(cc2F)c(=O)c(C(=O)O)cn3-c2ccc(F)cc2F)C1,0.12 µg/mL,0.25 µg/mL,2 µg/mL,0.12 µg/mL,0.12 µg/mL,2 µg/mL,0.25 µg/mL,0.015 µg/mL,0.5 µg/mL,–,0.25 µg/mL,0.25 µg/mL,1.5 mg/kg,5.3 mg/kg,75.2 mg/kg
CC1(N)CN(c2c(F)cc3c(=O)c(C(=O)O)cn(C(C)(C)C)c3c2F)C1,0.25 µg/mL,0.5 µg/mL,2 µg/mL,0.12 µg/mL,0.25 µg/mL,2 µg/mL,0.5 µg/mL,0.06 µg/mL,1 µg/mL,–,0.5 µg/mL,0.5 µg/mL,–,–,–
CNC1CN(c2cc3c(cc2F)c(=O)c(C(=O)O)cn3C2CC2)C1,0.03 µg/mL,0.25 µg/mL,1 µg/mL,0.03 µg/mL,0.03 µg/mL,0.5 µg/mL,0.12 µg/mL,0.03 µg/mL,0.25 µg/mL,4200 ng·h/mL,0.12 µg/mL,0.03 µg/mL,3.8 mg/kg,36.3 mg/kg,145 mg/kg
CC1(N)CN(c2cc3c(cc2F)c(=O)c(C(=O)O)cn3C2CC2)C1,0.12 µg/mL,0.12 µg/mL,0.5 µg/mL,0.06 µg/mL,0.06 µg/mL,0.5 µg/mL,0.12 µg/mL,0.12 µg/mL,0.06 µg/mL,7000 ng·h/mL,0.12 µg/mL,0.06 µg/mL,2.7 mg/kg,36.1 mg/kg,62.2 mg/kg
CCn1cc(C(=O)O)c(=O)c2c(N)c(F)c(N3CC(C)(N)C3)c(F)c21,0.25 µg/mL,0.5 µg/mL,1 µg/mL,0.12 µg/mL,0.25 µg/mL,2 µg/mL,0.5 µg/mL,0.25 µg/mL,0.5 µg/mL,–,1 µg/mL,0.25 µg/mL,–,–,–
CNC1CN(c2c(F)cc3c(=O)c(C(=O)O)cn(C4CC4)c3c2F)C1,0.03 µg/mL,0.25 µg/mL,1 µg/mL,0.06 µg/mL,0.03 µg/mL,0.5 µg/mL,0.12 µg/mL,0.03 µg/mL,0.5 µg/mL,32700 ng·h/mL,0.25 µg/mL,0.06 µg/mL,1.5 mg/kg,10.6 mg/kg,28.5 mg/kg
CC1(N)CN(c2c(F)c(N)c3c(=O)c(C(=O)O)cn(C4CC4)c3c2F)C1,0.015 µg/mL,0.06 µg/mL,0.25 µg/mL,0.015 µg/mL,0.015 µg/mL,0.5 µg/mL,0.06 µg/mL,0.015 µg/mL,0.12 µg/mL,–,0.06 µg/mL,0.015 µg/mL,3.3 mg/kg,7.2 mg/kg,71 mg/kg
O=C(O)c1cn(C2CC2)c2c(F)c(N3CC(O)C3)c(F)cc2c1=O,0.06 µg/mL,0.06 µg/mL,0.5 µg/mL,0.007 µg/mL,0.06 µg/mL,2 µg/mL,0.12 µg/mL,0.007 µg/mL,0.06 µg/mL,–,0.03 µg/mL,0.06 µg/mL,11.3 mg/kg,29.7 mg/kg,61.3 mg/kg
NCC1CN(c2cc3c(cc2F)c(=O)c(C(=O)O)cn3C2CC2)C1,0.25 µg/mL,0.5 µg/mL,0.5 µg/mL,0.12 µg/mL,0.12 µg/mL,1 µg/mL,0.25 µg/mL,0.12 µg/mL,1 µg/mL,0 ng·h/mL,0.25 µg/mL,0.12 µg/mL,–,–,–
CC1(N)CN(c2c(F)cc3c(=O)c(C(=O)O)cn(C4CC4)c3c2F)C1,0.06 µg/mL,0.12 µg/mL,0.5 µg/mL,0.03 µg/mL,0.06 µg/mL,0.5 µg/mL,0.12 µg/mL,0.03 µg/mL,0.25 µg/mL,20000 ng·h/mL,0.12 µg/mL,0.12 µg/mL,3.1 mg/kg,13 mg/kg,65.7 mg/kg

# Further molecules by falling MIC (Enterobacter cloacae), results first:
MIC (Enterobacter cloacae),MIC (Staphylococcus aureus [1]),MIC (Enterococcus faecalis),MIC (Bacillus subtilis),MIC (Escherichia coli [3]),MIC (Pseudomonas aeruginosa [4]),MIC [5],MIC (Klebsiella pneumoniae),MIC (Proteus vulgaris),AUC (Mus musculus),MIC (Bacillus cereus),MIC (Morganella morganii),SMILES,ED50 (Escherichia coli [2]),ED50 (Staphylococcus aureus [6]),ED50 (Pseudomonas aeruginosa [7])
0.5 µg/mL,0.5 µg/mL,0.25 µg/mL,0.25 µg/mL,0.5 µg/mL,2 µg/mL,0.5 µg/mL,0.5 µg/mL,1 µg/mL,–,1 µg/mL,0.25 µg/mL,CCn1cc(C(=O)O)c(=O)c2cc(F)c(N3CC(C)(N)C3)cc21,–,–,–
0.25 µg/mL,0.12 µg/mL,0.12 µg/mL,0.06 µg/mL,0.25 µg/mL,2 µg/mL,0.12 µg/mL,0.25 µg/mL,1 µg/mL,1700 ng·h/mL,0.12 µg/mL,0.25 µg/mL,NCC1CN(c2c(F)cc3c(=O)c(C(=O)O)cn(C4CC4)c3c2F)C1,–,–,–
0.25 µg/mL,0.25 µg/mL,2 µg/mL,0.06 µg/mL,0.25 µg/mL,4 µg/mL,0.25 µg/mL,0.25 µg/mL,0.5 µg/mL,–,0.25 µg/mL,0.25 µg/mL,CN(C)C1(C)CN(c2cc3c(cc2F)c(=O)c(C(=O)O)cn3C2CC2)C1,2.7 mg/kg,16.1 mg/kg,296 mg/kg
0.25 µg/mL,0.12 µg/mL,2 µg/mL,0.12 µg/mL,0.25 µg/mL,2 µg/mL,0.12 µg/mL,0.015 µg/mL,1 µg/mL,–,0.12 µg/mL,0.25 µg/mL,CC1(N)CN(c2c(F)cc3c(=O)c(C(=O)O)cn(-c4ccc(F)cc4)c3c2F)C1,3.2 mg/kg,10.9 mg/kg,159 mg/kg
0.12 µg/mL,0.25 µg/mL,2 µg/mL,0.015 µg/mL,0.06 µg/mL,2 µg/mL,0.12 µg/mL,0.12 µg/mL,0.12 µg/mL,–,0.12 µg/mL,0.12 µg/mL,CN(C)C1CN(c2nc3c(cc2F)c(=O)c(C(=O)O)cn3C2CC2)C1,–,–,–
0.12 µg/mL,0.5 µg/mL,2 µg/mL,0.12 µg/mL,0.12 µg/mL,2 µg/mL,0.5 µg/mL,0.015 µg/mL,1 µg/mL,–,0.5 µg/mL,0.12 µg/mL,CCn1cc(C(=O)O)c(=O)c2cc(F)c(N3CC(C)(N)C3)c(F)c21,4.1 mg/kg,8.2 mg/kg,57.3 mg/kg
0.12 µg/mL,0.12 µg/mL,1 µg/mL,0.06 µg/mL,0.25 µg/mL,2 µg/mL,0.12 µg/mL,0.06 µg/mL,0.12 µg/mL,–,0.12 µg/mL,0.25 µg/mL,CC1(O)CN(c2cc3c(cc2F)c(=O)c(C(=O)O)cn3C2CC2)C1,–,–,–
0.12 µg/mL,0.5 µg/mL,4 µg/mL,0.06 µg/mL,0.25 µg/mL,4 µg/mL,1 µg/mL,0.06 µg/mL,1 µg/mL,0 ng·h/mL,0.5 µg/mL,0.5 µg/mL,CCNCC1CN(c2cc3c(cc2F)c(=O)c(C(=O)O)cn3C2CC2)C1,–,–,–
0.06 µg/mL,0.06 µg/mL,0.25 µg/mL,0.015 µg/mL,0.03 µg/mL,0.5 µg/mL,0.06 µg/mL,0.03 µg/mL,0.12 µg/mL,–,0.06 µg/mL,0.12 µg/mL,CC1(N)CN(c2c(F)cc3c(=O)c(C(=O)O)cn(-c4ccc(F)cc4)c3c2Cl)C1,0.4 mg/kg,1.1 mg/kg,54.9 mg/kg
